# aDG glyco up: activators of alpha-DG glycosylation, primary screen, uHTS, Pro5-aDG cells, AlphaScreen. AID 624168, 2012. hit rate 0.22% among 360,000. activation, % at 10 µM. alpha-DG glycosylation AlphaScreen (IIH6); 0% Pro5, 100% B10-LARGE cell signal;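 active = activation of at least 8% versus controls, or a plate z-score of at least 8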;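 also: Pro5 are CHO cells carrying HIG-tagged alpha-DG that lacks glycosylation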
# GRIN3A LBD mod: binders of NR3A ligand-binding domain, primary screen, biophysical, differential scanning fluorimetry, uHTS. Glutamate receptor ionotropic, NMDA 3A (GRIN3A) ligand-binding domain. NR3A LBD differential scanning fluorimetry, Tm shift; 0% = protein alone, 100% = glycine-bound protein. Tm shift relative to glycine control, % at 25 µM. hit rate 2.5% among 340,000. AID 1259313, 2017;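 active = melting temperature shift of at least 10% of the positive control shift, at one fixed dose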
# Lipid droplet: inhibitors of hepatocyte lipid droplet formation, primary screen, imaging, high-throughput imaging, BODIPY stain; AML12 mouse hepatocytes, oleate lipid droplets; inhibition, % at 6.5 µM; hit rate 0.4% among 240,000;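 active = lipid droplet intensity inhibited by at least 50%, with more than 500 cells counted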
#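 material = mouse AML12 hepatocyte cell line, fixed after treatment | also added = 100 µM oleic acid challenge | doses = compound at 6.5 µM only | schedule = overnight exposure | technique = Image-based BODIPY and DAPI two-channel analysis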
# GC-A act: GC-A stimulated cGMP production enhancers – HEK293 GC-A cells, cGMP TR-FRET, EC30 ANP, primary screen | Atrial natriuretic peptide receptor 1 (Homo sapiens), P16066 | 0% at EC30 ANP, 100% saturating ANP | activation, % at 10 µM | hit rate 0.14% among 370,000; in the data active = activation above about 40%
# Target sequence (P16066 whole entry, looked up): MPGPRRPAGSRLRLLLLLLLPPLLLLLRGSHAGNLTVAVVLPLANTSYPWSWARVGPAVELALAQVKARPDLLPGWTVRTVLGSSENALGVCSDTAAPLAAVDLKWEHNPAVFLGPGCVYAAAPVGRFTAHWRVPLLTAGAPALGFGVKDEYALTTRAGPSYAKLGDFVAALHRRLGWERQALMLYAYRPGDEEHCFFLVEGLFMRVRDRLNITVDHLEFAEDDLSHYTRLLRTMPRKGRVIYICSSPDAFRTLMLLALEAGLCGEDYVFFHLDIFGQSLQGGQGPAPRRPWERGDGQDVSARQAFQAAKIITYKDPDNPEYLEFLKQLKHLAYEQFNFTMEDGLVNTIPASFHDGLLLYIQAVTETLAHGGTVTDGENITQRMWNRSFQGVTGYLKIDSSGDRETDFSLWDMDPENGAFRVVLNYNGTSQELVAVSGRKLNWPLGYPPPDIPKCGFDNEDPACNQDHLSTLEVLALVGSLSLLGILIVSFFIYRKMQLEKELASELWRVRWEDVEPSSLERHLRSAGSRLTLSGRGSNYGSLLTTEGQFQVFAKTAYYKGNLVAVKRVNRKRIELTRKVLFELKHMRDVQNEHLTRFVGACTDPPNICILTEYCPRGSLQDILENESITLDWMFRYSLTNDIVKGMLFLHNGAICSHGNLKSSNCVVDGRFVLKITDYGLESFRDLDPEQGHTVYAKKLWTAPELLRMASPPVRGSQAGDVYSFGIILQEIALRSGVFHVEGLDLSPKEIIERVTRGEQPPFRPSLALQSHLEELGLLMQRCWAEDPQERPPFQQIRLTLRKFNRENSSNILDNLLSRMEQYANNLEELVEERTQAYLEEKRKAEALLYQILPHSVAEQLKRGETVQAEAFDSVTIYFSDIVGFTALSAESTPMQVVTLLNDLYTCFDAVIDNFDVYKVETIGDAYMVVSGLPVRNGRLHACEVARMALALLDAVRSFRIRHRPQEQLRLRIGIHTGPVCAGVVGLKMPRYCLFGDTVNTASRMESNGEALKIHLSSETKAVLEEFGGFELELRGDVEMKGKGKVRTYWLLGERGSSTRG
# JMJD2C inh: inhibitors of GASC-1 histone demethylase, primary screen, biochemical, fluorescence, DELFIA europium; inhibition, % at 2.35 µM; AID 2099, 2009; hit rate 0.069% among 330,000; Lysine-specific demethylase 4C (Homo sapiens), Q9H3R0; GST-JMJD2C(1-420) H3K9me3 demethylation;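 active = more than half of a compound's replicate wells show inhibition beyond 50%, single wells judged on their own value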;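 also: signal counts dimethyl H3K9 product captured on neutravidin plate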
# NPR2 activator: human GC-B receptor activators, primary screen, HEK293 GC-B cells, cGMP TR-FRET, EC30 CNP; Atrial natriuretic peptide receptor 2 (Homo sapiens), P20594; 0% at EC30 CNP, 100% saturating CNP; activation, % at 10 µM; hit rate 0.11% among 370,000; AID 1920062, 2024;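 active = activation at 10 µM reaching about 35% in either raw or pattern-adjusted values, limit read from the data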
# Hep lipid conf: hepatocyte lipid droplet accumulation inhibitors, confirmation, imaging, AML12 mouse hepatocytes, single concentration, high-content. shares compounds with Lipid droplet. inhibition, % at 5.2 µM. BODIPY lipid droplet imaging; droplets induced with 100 µM oleic acid. hit rate 65% among 870;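 active = inhibition of lipid droplet metric at least 50%, with more than 300 cells in each of four replicates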
# AML12 tox img: AML12 hepatocyte cytotoxicity, counter-screen for hepatic lipid droplet formation project, imaging, DAPI nuclear morphology imaging; shares compounds with Lipid droplet; AML12 mouse hepatocytes; hits give high values; cells fed 100 µM oleate overnight; z-score at 5 µM; hit rate 3% among 870; AID 463200, 2010; in the data active = z-score above about 6.3;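 also: compound exposure lasted overnight at 37 °C before fixation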
# AML12 tox ATP: AML12 hepatocyte cytotoxicity, confirmation, cytotoxicity control for hepatic lipid droplet formation project, cell-based, single concentration; shares compounds with Lipid droplet; AML12 mouse hepatocyte viability, ATP luminescence; cells loaded with 100 µM oleic acid; cytotoxicity, % at 50 µM; 530 tested, under 10 active;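 active = cytotoxicity above 50% in each of four replicates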;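 also: compound exposure lasted overnight at 37 °C before the ATP read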
# Hits are given with their value; n = inactive; x = no result given. Sampled rows, rich in hits. Any-hit rate of the full collection: about 3%.
SMILES,aDG glyco up,GRIN3A LBD mod,Lipid droplet,GC-A act,JMJD2C inh,NPR2 activator,Hep lipid conf,AML12 tox img,AML12 tox ATP
Cc1cccc2sc(NC(=O)CN(C)S(=O)(=O)c3cccs3)nc12,n,n,56,42,n,n,95,n,n
CCOc1cc(/C=C2\C(=O)N(CCC#N)N=C2C)ccc1OCC(N)=O,n,n,n,n,n,n,x,x,x
O=C(N=Nc1c(O)[nH]c2c(Cl)cc(Cl)cc12)c1ccccc1O,x,x,x,n,x,n,x,x,x
COc1ccc(NC(=O)Cc2c(C)n(C(=O)c3ccc(Cl)cc3)c3ccc(OC)cc23)cc1,n,n,83,n,n,n,98,n,x
Cc1cc(C)cc(NC(=O)CCC(=O)Nc2cc(C)on2)c1,n,n,75,n,n,n,71,n,n
Cc1oc2c(cc(NS(=O)(=O)c3cccs3)c3ccccc32)c1C(=O)OC(C)C,n,n,68,n,n,n,89,n,n
C=C(C)c1cccc(C(C)(C)NC(=O)Nc2ccccc2OCC)c1,n,n,52,n,n,n,n,n,x
Cc1ccc(-n2c(Cc3cccs3)nnc2SCC(=O)Nc2cccc3ccccc23)cc1,x,x,x,n,x,n,x,x,x
FC(F)(F)c1cccc(NC(=S)NNC(=S)Nc2cccc(C(F)(F)F)c2)c1,x,x,n,x,n,x,x,x,x
C=CCCC1(CCC)C(=O)/C(=C(\O)c2ccccc2)C(=O)C(CCC)=C1OC (stereo unspecified),x,x,x,n,x,n,x,x,x
CCOc1ccc(CCNC(=O)CCC(=O)N2CCSc3ccccc32)cc1OCC,n,n,91,n,n,n,110,n,n
COc1ccc(S(=O)(=O)N2CCOCC2)cc1NC(=O)c1ccccc1C,n,n,51,n,n,n,n,n,x
COc1ccc(CN2C[C@]3(C=C4CCCCC4n4c(=O)n(-c5ccccc5)c(=O)n43)N=C2NC(=O)c2ccccc2)c(OC)c1 (stereo partly specified),x,x,x,n,x,n,x,x,x
O=C(CSc1nnc(-c2cccnc2)n1C1CCCCC1)N1CCCC1,x,x,x,n,x,n,x,x,x
CCOc1ccc(CCNC(=O)CSc2cc(=O)n(C)c3ccccc23)cc1OCC,n,n,98,n,n,n,106,n,n
Cc1nn(C(C)(C)C)c(OC(=O)C2CCCC2)c1S(=O)(=O)c1ccccc1,n,n,x,n,n,n,x,x,x
O=C(Cc1ccccc1F)Nc1nc(-c2cccnc2)cs1,n,n,n,n,n,n,x,x,x
COc1ccc(C(=O)C(=NN)c2ccccc2)cc1,n,x,x,n,x,n,x,x,x
CCOc1ccc2c(c1)-c1c(ssc1=S)C(C)(C)N2C(=O)c1ccco1,n,n,75,n,n,n,90,21,x
Cc1ccc(S(=O)(=O)N(C)C)cc1NC(=S)Nc1ccc2cn[nH]c2c1,n,n,56,n,n,n,n,n,x
CC(=O)Nc1ccc(-c2csc(NC(=O)Cc3cccc(F)c3)n2)cc1,n,n,64,n,n,n,100,n,n
Nn1c(SCC(=O)N2c3ccccc3Sc3ccc(Cl)cc32)nnc1-c1cc(-c2ccc(F)cc2)n[nH]1,x,x,x,n,x,n,x,x,x
COc1ccc(C(C)=O)cc1CSc1nnc(Nc2ccc(C)cc2C)s1,n,n,90,n,n,n,n,n,x
COc1ccc2c(c1)c(CC(=O)Nc1ccc(C)cc1)c(C)n2C(=O)c1ccc(Cl)cc1,n,n,80,n,n,n,106,n,n
CCOC(=O)n1cc(-c2cnc(CNC(=O)C(C)(c3ccccc3)c3ccccc3)o2)c2ccccc21,x,n,59,n,n,n,90,n,x
SMILES,aDG glyco up,GRIN3A LBD mod,Lipid droplet,GC-A act,JMJD2C inh,NPR2 activator,Hep lipid conf,AML12 tox img,AML12 tox ATP
CN(C)Cc1ccccc1CNC(=O)c1cccc(S(=O)(=O)Nc2ccc3c(c2)OCO3)c1,n,x,x,n,x,n,x,x,x
COC1CCCCC1NS(=O)(=O)c1ccc(Cl)cc1 (stereo unspecified),n,n,x,n,n,n,x,x,x
CCOc1ccc(CCNC(=O)CN2CCN(Cc3ccccc3C)C2=O)cc1OCC,n,n,83,n,n,n,107,n,n
CCCCSCCCNC(=O)c1ccc2c(c1)N(CC)C(=O)c1ccccc1S2=O (stereo unspecified),n,n,60,n,n,n,88,n,n
Nn1c(SCC(=O)Nc2ccccc2-c2ccccc2)nnc1-c1cc(-c2ccc(Cl)cc2)n[nH]1,x,x,x,n,x,n,x,x,x
CCOc1ccccc1NC(=O)CCC(=O)Nc1ccccc1OCC,n,n,60,n,n,n,94,n,n
CCOc1ccc(CCNC(=O)COc2cc(=O)n(C)c3ccccc23)cc1OCC,n,n,100,n,n,n,101,n,n
COc1cccc(Nc2nc(-c3sc(N)nc3C)cs2)c1,n,n,n,n,n,n,x,x,x
NC(=O)c1c(N)[nH]c(C(=O)c2ccccc2)c1-c1ccc2c(c1)OCO2,x,x,x,n,x,n,x,x,x
Cc1ccc(-c2ccnc(-c3ccc(O)cc3)n2)cc1,n,n,n,n,n,n,x,x,x
CCN(CC)C(=O)CC(c1ccc(OC)cc1)c1c(OC)cc(OC)c2ccc(=O)oc12 (stereo unspecified),n,n,64,n,n,n,n,n,x
CCCC(=O)Nc1cccc(C(=O)Nc2ccccc2OCC)c1,x,x,73,n,n,n,99,n,x
COC(=O)c1ccc(N2CCC(c3cc(-c4ccc(OC)cc4)n[nH]3)CC2)c([N+](=O)[O-])c1,n,n,x,n,n,n,x,x,x
COCc1[nH]nc2c1C(c1cccc(C(F)(F)F)c1)NC2=O (stereo unspecified),x,x,x,n,x,n,x,x,x
CCn1c(=O)n(CC)c2cc(N)ccc21,n,n,54,n,n,n,n,n,x
CC(=O)Nc1ccc(-c2csc(NC(=O)Cc3ccccc3F)n2)cc1,n,n,58,n,n,n,75,n,n
